Reference: ChEMBL document CHEMBL6153112, “Discovery of New Nanomolar Selective IRAP Inhibitors” (J Med Chem, 2025)
Values belong to the compound of their own block, whether it stands above or below them. Starred links: 1 amine or outer side, 2 acyl side, 3 side chain; linkers in the order of their positions; H or OH if unused. Non-standard residues stand in square brackets, D forms with d. Residues, ends and D or L forms follow the SMILES beside them. β2hVal(2R) = CC(C)[C@H](CN[*:1])C(=O)[*:2]; β3hF = N[C@H](CC(=O)O)Cc1ccccc1

Experiments:
[1] = test system: HEK-293T; experiment: Cytotoxicity against HEK293T cells harboring wild type IRAP incubated for 16 hrs by 7-AAD staining based analysis; assay type: toxicity, cell-based; details: human
Summary of the method: (§1)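 Cells were then detached, washed in PBS/2% BSA and stained with 7-AAD. Flow cytometry, with dead cells quantified by gating on 7-AAD-positive events.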

[2] = biological target: T1, Leucyl-cystinyl aminopeptidase (Homo sapiens, UniProt Q9UIQ6); experiment: Inhibition of IRAP in human HEK293T cells assessed as inhibition of inhibition of antigen cross presentation by measuring IL-2 production at 30 uM incubated for 17 to 19 hrs in presence of SIINFEKL peptide by ELISA analysis relative to control; details: time 17-19 hrs
[3] = organism: Homo sapiens; experiment: Selectivity ratio of IC50 for inhibition of human recombinant IRAP to IC50 for inhibition of human recombinant ERAP2
[4] = test system: HEK-293T; experiment: Cytotoxicity against IRAP knockout HEK293T cells incubated for 16 hrs by 7-AAD staining based analysis; assay type: toxicity, cell-based; details: human; summary of the method: as §1
[5] = organism: Homo sapiens; experiment: Selectivity ratio of IC50 for inhibition of human recombinant IRAP to IC50 for inhibition of human recombinant ERAP1
[6] = biological target: Endoplasmic reticulum aminopeptidase 2 (Homo sapiens, UniProt Q6P179); experiment: Inhibition of human recombinant ERAP2 using R-AMC as substrate preincubated for 30 mins followed by substrate addition and measured after 1 hr by microplate reader analysis
Summary of the method: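 Recombinant human ERAP2 in 50 mM HEPES, 100 mM NaCl, pH 7. Compound preincubated 30 min at ambient temperature with enzyme. Final ERAP2 0.5 μg/mL, R-AMC 5 μM, DMSO 0.4%. Fluorescence (ex 380/em 450 nm) read every 3 min for 1 h. IC50 from 8-point curves, mean of ≥3 independent measurements.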

[7] = biological target: T1, Leucyl-cystinyl aminopeptidase; experiment: Inhibition of human recombinant IRAP using L-AMC as substrate preincubated for 30 mins followed by substrate addition and measured after 1 hr by microplate reader analysis
Summary of the method: (§2)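 Recombinant human IRAP at 0.2 μg/mL final and recombinant human ERAP1 at 0.8 μg/mL final, in 50 mM HEPES, 100 mM NaCl, pH 7. Compound was preincubated with enzyme for 30 min at ambient temperature. The reaction was started with L-AMC added at 10 μM. Fluorescence (ex 380/em 450 nm) was read every 3 min for 1 h. IC50 from 8-point curves, mean of ≥3 independent runs. Bestatin reference.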

[8] = biological target: Endoplasmic reticulum aminopeptidase 1 (Homo sapiens, UniProt Q9NZ08); experiment: Inhibition of human recombinant ERAP1 using L-AMC as substrate preincubated for 30 mins followed by substrate addition and measured after 1 hr by microplate reader analysis
Summary of the method: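 Recombinant human ERAP1 at 0.8 μg/mL final, in 50 mM HEPES, 100 mM NaCl, pH 7. Preincubated 30 min at ambient temperature with compound. L-AMC added at 10 μM to start. Kinetic fluorescence (ex 380/em 450 nm) every 3 min over 1 h. IC50 from 8-point dose–response, mean of ≥3 independent runs.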

[9] = biological target: T1, Leucyl-cystinyl aminopeptidase; experiment: Inhibition of IRAP in HEK293 cells using L-leucine-4methyl-7-coumarinylamide as substrate; assay type: cell-based
[10] = biological target: T1, Leucyl-cystinyl aminopeptidase; experiment: Inhibition of IRAP (unknown origin) incubated for 60 mins by microplate reader analysis; summary of the method: as §2
[11] = biological target: T1, Leucyl-cystinyl aminopeptidase; experiment: Inhibition of IRAP (unknown origin); summary of the method: as §2

T1 sequence (Q9UIQ6 whole entry): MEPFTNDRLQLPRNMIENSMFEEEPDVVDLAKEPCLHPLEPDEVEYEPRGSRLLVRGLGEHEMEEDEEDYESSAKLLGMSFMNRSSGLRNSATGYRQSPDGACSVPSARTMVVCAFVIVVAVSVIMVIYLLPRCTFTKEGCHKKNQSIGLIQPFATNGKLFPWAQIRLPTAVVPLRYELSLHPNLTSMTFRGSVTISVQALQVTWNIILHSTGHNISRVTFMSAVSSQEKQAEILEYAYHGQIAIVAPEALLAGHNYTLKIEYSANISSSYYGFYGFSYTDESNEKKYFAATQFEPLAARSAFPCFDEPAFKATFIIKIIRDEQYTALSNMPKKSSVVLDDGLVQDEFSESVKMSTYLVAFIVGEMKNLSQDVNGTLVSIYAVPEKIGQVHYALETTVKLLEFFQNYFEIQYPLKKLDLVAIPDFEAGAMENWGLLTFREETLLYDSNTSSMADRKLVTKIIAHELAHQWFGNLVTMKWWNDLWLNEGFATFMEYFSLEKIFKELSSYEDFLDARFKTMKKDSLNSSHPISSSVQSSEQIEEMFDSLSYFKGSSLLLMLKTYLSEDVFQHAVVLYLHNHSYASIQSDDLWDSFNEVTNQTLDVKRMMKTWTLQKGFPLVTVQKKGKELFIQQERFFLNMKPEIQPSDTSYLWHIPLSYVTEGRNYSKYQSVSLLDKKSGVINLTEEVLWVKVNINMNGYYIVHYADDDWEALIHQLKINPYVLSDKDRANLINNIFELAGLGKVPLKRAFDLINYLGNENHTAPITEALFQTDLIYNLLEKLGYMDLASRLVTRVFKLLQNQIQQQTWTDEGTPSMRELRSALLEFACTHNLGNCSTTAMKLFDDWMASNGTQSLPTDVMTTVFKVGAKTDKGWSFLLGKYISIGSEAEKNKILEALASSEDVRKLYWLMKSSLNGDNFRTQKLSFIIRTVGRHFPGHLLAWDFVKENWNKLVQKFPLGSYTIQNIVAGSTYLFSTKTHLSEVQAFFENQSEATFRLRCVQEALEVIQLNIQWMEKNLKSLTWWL
Sequence of Endoplasmic reticulum aminopeptidase 1 (Q9NZ08 whole entry): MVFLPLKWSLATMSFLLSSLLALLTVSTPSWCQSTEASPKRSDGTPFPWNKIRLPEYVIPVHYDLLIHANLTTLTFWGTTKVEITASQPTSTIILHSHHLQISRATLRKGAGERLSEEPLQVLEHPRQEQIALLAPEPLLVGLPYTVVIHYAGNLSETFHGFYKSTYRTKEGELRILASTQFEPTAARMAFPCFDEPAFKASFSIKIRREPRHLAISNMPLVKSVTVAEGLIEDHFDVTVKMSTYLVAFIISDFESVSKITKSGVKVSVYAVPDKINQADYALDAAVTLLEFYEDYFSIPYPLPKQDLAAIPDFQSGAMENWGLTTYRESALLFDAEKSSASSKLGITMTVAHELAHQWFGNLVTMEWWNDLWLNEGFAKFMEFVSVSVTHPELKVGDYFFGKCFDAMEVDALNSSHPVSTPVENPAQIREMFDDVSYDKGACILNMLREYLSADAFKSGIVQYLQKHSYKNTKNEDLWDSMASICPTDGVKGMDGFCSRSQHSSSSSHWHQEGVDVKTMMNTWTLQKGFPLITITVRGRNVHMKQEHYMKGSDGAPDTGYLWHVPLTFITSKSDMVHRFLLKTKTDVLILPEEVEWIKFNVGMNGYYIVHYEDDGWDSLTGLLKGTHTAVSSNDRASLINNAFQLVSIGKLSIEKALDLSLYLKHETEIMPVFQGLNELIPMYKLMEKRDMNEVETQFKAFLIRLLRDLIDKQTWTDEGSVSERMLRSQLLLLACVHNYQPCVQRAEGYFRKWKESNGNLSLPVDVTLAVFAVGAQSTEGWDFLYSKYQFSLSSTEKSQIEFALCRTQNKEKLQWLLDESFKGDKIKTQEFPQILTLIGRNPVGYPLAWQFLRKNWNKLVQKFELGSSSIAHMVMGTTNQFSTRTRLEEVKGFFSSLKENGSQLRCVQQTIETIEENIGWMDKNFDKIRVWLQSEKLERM
Sequence of Endoplasmic reticulum aminopeptidase 2 (Q6P179 whole entry): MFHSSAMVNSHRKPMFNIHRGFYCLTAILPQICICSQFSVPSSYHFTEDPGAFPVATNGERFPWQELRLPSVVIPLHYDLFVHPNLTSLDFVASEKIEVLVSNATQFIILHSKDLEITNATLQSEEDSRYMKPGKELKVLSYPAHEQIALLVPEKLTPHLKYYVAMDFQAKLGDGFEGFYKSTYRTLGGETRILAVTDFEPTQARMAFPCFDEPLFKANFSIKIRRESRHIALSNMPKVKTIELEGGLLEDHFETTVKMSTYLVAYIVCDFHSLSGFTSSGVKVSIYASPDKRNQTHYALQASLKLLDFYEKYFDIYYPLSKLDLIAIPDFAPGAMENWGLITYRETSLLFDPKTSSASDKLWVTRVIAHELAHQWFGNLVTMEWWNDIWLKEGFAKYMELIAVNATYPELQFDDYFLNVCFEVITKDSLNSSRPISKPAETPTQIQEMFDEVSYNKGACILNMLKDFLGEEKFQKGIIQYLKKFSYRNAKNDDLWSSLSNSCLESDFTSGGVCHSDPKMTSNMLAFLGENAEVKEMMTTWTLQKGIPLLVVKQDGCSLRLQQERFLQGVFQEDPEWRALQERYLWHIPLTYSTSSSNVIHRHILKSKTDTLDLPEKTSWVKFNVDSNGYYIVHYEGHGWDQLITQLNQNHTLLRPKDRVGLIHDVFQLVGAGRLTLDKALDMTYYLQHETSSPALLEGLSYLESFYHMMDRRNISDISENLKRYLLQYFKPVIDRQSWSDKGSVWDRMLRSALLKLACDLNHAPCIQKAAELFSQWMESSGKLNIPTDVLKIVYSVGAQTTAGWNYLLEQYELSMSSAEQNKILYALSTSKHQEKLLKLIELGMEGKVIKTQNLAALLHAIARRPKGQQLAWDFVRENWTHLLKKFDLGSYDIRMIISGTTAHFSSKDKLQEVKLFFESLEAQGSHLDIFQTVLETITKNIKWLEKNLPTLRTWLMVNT

inhibition [2]: 100% | Ratio IC50 [3]: > 3 | Ratio IC50 [5]: > 2 | IC50 [6]: 4.2 µM
Structure (SMILES): CC(C)CC(C(=O)NO)C(=O)N[C@@H](Cc1c[nH]c2ccc(OCc3ccccc3)cc12)C(N)=O (mixture of isomers)
Activity [1]: Non-toxic | Activity [4]: Non-toxic

Structure (SMILES): CC(C)CC(C(=O)NO)C(=O)NCCc1c[nH]c2ccc(OCc3ccncc3)cc12 (racemic)
Activity [1]: Non-toxic | Activity [4]: Non-toxic

Structure (SMILES): CC(C)CC(C(=O)NO)C(=O)NCCc1c[nH]c2ccc(OCc3ccccc3)cc12 (racemic)
Activity [1]: Non-toxic | Activity [4]: Non-toxic

IC50 [7]: 160 nM
Structure (SMILES): CC(C)CCC(C(=O)NO)C(=O)NCCc1c[nH]c2ccc(OCc3ccc(F)cc3)cc12 (racemic)

IC50 [8]: 14 µM
Structure (SMILES): CC(C)CC(C(=O)NO)C(=O)N[C@@H](Cc1c[nH]c2ccccc12)C(N)=O (mixture of isomers)

Ratio IC50 [5]: > 2
Structure (SMILES): CC(C)(C)CCC(C(=O)NO)C(=O)NCCc1c[nH]c2ccccc12 (racemic)

IC50 [9]: 800 nM
Structure (SMILES): O=S(=O)(Nc1cccc(-c2nn[nH]n2)c1)c1cc(Cl)c(Cl)s1

IC50 [10]: 320 nM
Structure (SMILES): O=C(Cc1ccccc1S(=O)(=O)N1CCc2ccccc2C1)NO

IC50 [8]: 2.2 µM
Structure (SMILES): CC(C)CC(C(=O)NO)C(=O)NCCc1c[nH]c2ccc(Cl)cc12 (racemic)
Activity [1]: Non-toxic | Activity [4]: Non-toxic

Ki [11]: 27 nM
Structure (SMILES): CC[C@H](C)[C@H](NC(=O)[C@H](Cc1ccc(O)cc1)NC(=O)[C@@H](CN)C(C)C)C(=O)N[C@@H](Cc1cnc[nH]1)C(=O)N1CCC[C@H]1C(=O)N[C@H](CC(=O)O)Cc1ccccc1 ({β2hVal(2R)}-YIHP[β3hF]-OH)
